ChEMBL document CHEMBL1250546, “Synthesis of non-purine analogs of 6-aryl-9-benzylpurines, and their antimycobacterial activities. Compounds modified in the imidazole ring” (Bioorg Med Chem, 2010)
In brackets after ≈: the same amount, converted by molar mass.

Assays:
Type in all cases: functional
[1] = tested on: Mycobacterium tuberculosis; assay: Antibacterial activity against multidrug-resistant Mycobacterium tuberculosis H37Rv carrying luxAB at 128 uM incubated for 10 days under low oxygen followed by 28 hrs normoxic recovery by low-oxygen-recovery assay relative to control
[2] = tested on: Mycobacterium tuberculosis; assay: Antibacterial activity against multidrug-resistant Mycobacterium tuberculosis H37Rv carrying luxAB incubated for 10 days under low oxygen followed by 28 hrs normoxic recovery by low-oxygen-recovery assay
In short: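 Low-oxygen-recovery assay using low-oxygen-adapted M. tuberculosis H37Rv luxAB, which carries a luciferase reporter, in 7H12 medium in microplate format. Cultures were incubated 10 days under low oxygen, then given 28 h of normoxic recovery before luminescence was read. MIC is the lowest concentration giving at least a 90% luminescence reduction relative to untreated controls.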

[3] = tested on: Mycobacterium tuberculosis; assay: Antibacterial activity against isoniazid-resistant Mycobacterium tuberculosis after 7 days by microplate alamar blue assay; conditions: 168 h
In short: (§1)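 Microplate alamar blue assay in 7H12 medium against M. tuberculosis H37Rv ATCC 27294 and against rifampicin-, isoniazid-, streptomycin- and kanamycin-resistant Mtb strains. Bacteria were incubated with test samples for 7 days, then fluorescence was read. MIC is the lowest concentration giving at least a 90% fluorescence reduction relative to untreated controls.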

[4] = tested on: Mycobacterium tuberculosis; assay: Antibacterial activity against rifampicin-resistant Mycobacterium tuberculosis after 7 days by microplate alamar blue assay; conditions: 168 h
[5] = tested on: Mycobacterium tuberculosis; assay: Antibacterial activity against clofazimine-resistant Mycobacterium tuberculosis after 7 days by microplate alamar blue assay; conditions: 168 h
[6] = tested on: Mycobacterium tuberculosis; assay: Antibacterial activity against streptomycin-resistant Mycobacterium tuberculosis after 7 days by microplate alamar blue assay; conditions: 168 h
[7] = tested on: Mycobacterium tuberculosis; assay: Antibacterial activity against kanamycin-resistant Mycobacterium tuberculosis after 7 days by microplate alamar blue assay; conditions: 168 h; in short: as §1

| Structure (SMILES) | inhibition at 128 µM [1] | MIC [2] | MIC [3] | MIC [4] | MIC [5] | MIC [6] | MIC [7] |
| --- | --- | --- | --- | --- | --- | --- | --- |
| COc1ccc(Cn2nnc3c(-c4ccco4)ncnc32)cc1 | 61% | > 128 µM |  |  |  |  |  |
| COc1ccc(Cn2ncc3c(-c4ccco4)ncnc32)cc1 | 60% | > 128 µM |  |  |  |  |  |
| COc1ccc(Cn2ccc3c(-c4ccco4)ncnc32)cc1 | 82% | > 128 µM | 0.13 µM (≈ 0.0397 µg/mL) | 0.14 µM (≈ 0.0427 µg/mL) | 0.16 µM (≈ 0.0489 µg/mL) | 0.18 µM (≈ 0.055 µg/mL) | 0.1 µM (≈ 0.0305 µg/mL) |
| COc1ccc(Cn2ccc3c(-c4cccs4)ncnc32)cc1 |  | 60 µM (≈ 19.3 µg/mL) | 0.14 µM (≈ 0.045 µg/mL) | 0.13 µM (≈ 0.0418 µg/mL) | 0.18 µM (≈ 0.0579 µg/mL) | 0.26 µM (≈ 0.0836 µg/mL) | 0.12 µM (≈ 0.0386 µg/mL) |
| COc1ccc(Cn2ccc3c(-c4ccco4)nc(Cl)nc32)cc1 | 88% | > 128 µM | 0.12 µM (≈ 0.0408 µg/mL) | 0.1 µM (≈ 0.034 µg/mL) | 0.06 µM (≈ 0.0204 µg/mL) | 0.08 µM (≈ 0.0272 µg/mL) | 0.1 µM (≈ 0.034 µg/mL) |
| COc1ccc(Cn2ccc3c(-c4cccs4)nc(Cl)nc32)cc1 |  | 120 µM (≈ 42.7 µg/mL) | 0.09 µM (≈ 0.032 µg/mL) | 0.14 µM (≈ 0.0498 µg/mL) | < 0.05 µM | 0.06 µM (≈ 0.0214 µg/mL) | 0.08 µM (≈ 0.0285 µg/mL) |
| COc1ccc(Cn2ccc3c(-c4ccco4)nc(OC)nc32)cc1 |  | 87 µM (≈ 29.2 µg/mL) | 0.09 µM (≈ 0.0302 µg/mL) | 0.09 µM (≈ 0.0302 µg/mL) | 0.07 µM (≈ 0.0235 µg/mL) | 0.09 µM (≈ 0.0302 µg/mL) | 0.1 µM (≈ 0.0335 µg/mL) |
| COc1ccc(Cn2cnc3c(-c4ccco4)ncnc32)cc1 | 88% | > 128 µM |  |  |  |  |  |
| COc1ccc(Cn2cnc3c(-c4ccco4)nc(Cl)nc32)cc1 | 82% | > 128 µM | 0.15 µM (≈ 0.0511 µg/mL) | 0.15 µM (≈ 0.0511 µg/mL) | 0.47 µM (≈ 0.16 µg/mL) | 0.56 µM (≈ 0.191 µg/mL) | 0.16 µM (≈ 0.0545 µg/mL) |
| NNC(=O)c1ccncc1 [ISONIAZID] |  |  | > 8 µM | 0.25 µM (≈ 0.0343 µg/mL) |  | 0.24 µM (≈ 0.0329 µg/mL) | 0.39 µM (≈ 0.0535 µg/mL) |
| COc1c(N2C[C@@H]3CCCN[C@@H]3C2)c(F)cc2c(=O)c(C(=O)O)cn(C3CC3)c12 [MOXIFLOXACIN] |  |  | 0.3 µM (≈ 0.12 µg/mL) |  |  |  | 0.34 µM (≈ 0.136 µg/mL) |
| O=[N+]([O-])c1cn2c(n1)OC[C@@H](OCc1ccc(OC(F)(F)F)cc1)C2 [PRETOMANID] |  |  | 0.07 µM (≈ 0.0251 µg/mL) | 0.17 µM (≈ 0.0611 µg/mL) | 0.54 µM (≈ 0.194 µg/mL) | 0.1 µM (≈ 0.0359 µg/mL) | 0.22 µM (≈ 0.079 µg/mL) |
| CO[C@H]1/C=C/O[C@@]2(C)Oc3c(C)c(O)c4c(O)c(c(/C=N/N5CCN(C)CC5)c(O)c4c3C2=O)NC(=O)/C(C)=C\C=C\[C@H](C)[C@H](O)[C@@H](C)[C@@H](O)[C@@H](C)[C@H](OC(C)=O)[C@@H]1C [RIFAMPIN] |  |  | 0.02 µM (≈ 0.0165 µg/mL) | > 4 µM | 0.02 µM (≈ 0.0165 µg/mL) | 0.04 µM (≈ 0.0329 µg/mL) | 0.02 µM (≈ 0.0165 µg/mL) |
| CN[C@@H]1[C@H](O[C@H]2[C@H](O[C@H]3[C@H](O)[C@@H](O)[C@H](N=C(N)N)[C@@H](O)[C@@H]3N=C(N)N)O[C@@H](C)[C@]2(O)C=O)O[C@@H](CO)[C@H](O)[C@H]1O [STREPTOMYCIN] |  |  | 0.13 µM (≈ 0.0756 µg/mL) | 0.21 µM (≈ 0.122 µg/mL) | 0.33 µM (≈ 0.192 µg/mL) | > 16 µM | 0.98 µM (≈ 0.57 µg/mL) |
